Results as given in ChEMBL document CHEMBL1131123, “Extended aromatic furan amidino derivatives as anti-Pneumocystis carinii agents” (J Med Chem, 1998).

What was measured:
[1] = test system: Rattus norvegicus; assay: In vivo evaluation of iv dosage of the Dicationic furans against Pneumocystis carinii in lung tissue of rats at 2 umol/kg/day; assay type: functional
Outline: (§1)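 Immunosuppressed rat model of P. carinii pneumonia. Compounds are dosed intravenously. Read-out is cysts per g of lung tissue, compared against pooled saline-treated control rats (n = 125). Other details follow ref 2.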

[2] = In vivo evaluation of iv dosage of the Dicationic furans against Pneumocystis carinii in rats measured 10 umol/kg/day; assay type: ADME, organism-based; conditions: rat
Outline: (§2)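 Intravenous dosing of test dications in immunosuppressed rats infected with P. carinii, following a previously described protocol. Infection is scored by lung cyst burden relative to pooled saline-control animals.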

[3] = test system: Rattus norvegicus; assay: In vivo evaluation of iv dosage of the Dicationic furans against Pneumocystis carinii in lung tissue of rats at 10 umol/kg/day; assay type: functional; outline: as §1
[4] = In vivo evaluation of iv dosage of the Dicationic furans against Pneumocystis carinii in rats measured 2 umol/kg/day; assay type: ADME, organism-based; conditions: rat; outline: as §2
[5] = test system: Rattus norvegicus; assay: In vivo evaluation of iv dosage of the Dicationic furans against Pneumocystis carinii in lung tissue of rats at 3.8 umol/kg/day; assay type: functional; outline: as §1
[6] = test system: Rattus norvegicus; assay: In vivo evaluation of iv dosage of the furan dications against Pneumocystis carinii in lung tissue of rats at 7.1 umol/kg/day; assay type: functional; outline: as §1
[7] = test system: Rattus norvegicus; assay: In vivo evaluation of iv dosage of the Dicationic furans against Pneumocystis carinii in lung tissue of rats at 2.5 umol/kg/day; assay type: functional; outline: as §1
[8] = In vivo evaluation of iv dosage of the Dicationic furans against Pneumocystis carinii in rats measured 0.2 umol/kg/day; assay type: ADME, organism-based; conditions: rat; outline: as §2
[9] = In vivo evaluation of iv dosage of the Dicationic furans against Pneumocystis carinii in rats measured 1.1 umol/kg/day; assay type: ADME, organism-based; conditions: rat; outline: as §2
[10] = test system: Rattus norvegicus; assay: In vivo evaluation of iv dosage of the Dicationic furans against Pneumocystis carinii in lung tissue of rats at 10.8 umol/kg/day; assay type: functional; outline: as §1
[11] = In vivo evaluation of iv dosage of the Dicationic furans against Pneumocystis carinii in rats measured 2.2 umol/kg/day; assay type: ADME, organism-based; conditions: rat; outline: as §2
[12] = test system: Rattus norvegicus; assay: In vivo evaluation of iv dosage of the Dicationic furans against Pneumocystis carinii in lung tissue of rats at 2.2 umol/kg/day; assay type: functional; outline: as §1
[13] = In vivo evaluation of iv dosage of the Dicationic furans against Pneumocystis carinii in rats measured 10.8 umol/kg/day; assay type: ADME, organism-based; conditions: rat; outline: as §2
[14] = test system: Rattus norvegicus; assay: In vivo evaluation of iv dosage of the Dicationic furans against Pneumocystis carinii in lung tissue of rats at 0.2 umol/kg/day; assay type: functional; outline: as §1
[15] = test system: Rattus norvegicus; assay: In vivo evaluation of iv dosage of the Dicationic furans against Pneumocystis carinii in lung tissue of rats at 1.1 umol/kg/day; assay type: functional; outline: as §1
[16] = test system: Rattus norvegicus; assay: In vivo evaluation of iv dosage of the Dicationic furans against Pneumocystis carinii in lung tissue of rats at 1.9 umol/kg/day; assay type: functional; outline: as §1
[17] = test system: Rattus norvegicus; assay: In vivo evaluation of iv dosage of the Dicationic furans against Pneumocystis carinii in lung tissue of rats at 9.4 umol/kg/day; assay type: functional; outline: as §1
[18] = In vivo evaluation of iv dosage of the Dicationic furans against Pneumocystis carinii in rats measured 0.9 umol/kg/day; assay type: ADME, organism-based; conditions: rat; outline: as §2
[19] = In vivo evaluation of iv dosage of the Dicationic furans against Pneumocystis carinii in rats measured 1.9 umol/kg/day; assay type: ADME, organism-based; conditions: rat; outline: as §2
[20] = test system: Rattus norvegicus; assay: In vivo evaluation of iv dosage of the Dicationic furans against Pneumocystis carinii in lung tissue of rats at 0.9 umol/kg/day; assay type: functional; outline: as §1
[21] = test system: Rattus norvegicus; assay: In vivo evaluation of iv dosage of the Dicationic furans against Pneumocystis carinii in lung tissue of rats at 5 umol/kg/day; assay type: functional; outline: as §1
[22] = In vivo evaluation of iv dosage of the Dicationic furans against Pneumocystis carinii in rats measured 5 umol/kg/day; assay type: ADME, organism-based; conditions: rat; outline: as §2
[23] = test system: Rattus norvegicus; assay: In vivo evaluation of iv dosage of the Dicationic furans against Pneumocystis carinii in lung tissue of rats at 13.3 umol/kg/day; assay type: functional
Outline: (§3)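 Immunosuppressed rat model of P. carinii pneumonia, with test compounds dosed intravenously per an earlier protocol. Read-out is cyst count per g of lung tissue, compared against pooled saline-treated controls.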

[24] = In vivo evaluation of iv dosage of the Dicationic furans against Pneumocystis carinii in rats measured 13.3 umol/kg/day; assay type: ADME, organism-based; conditions: rat; outline: as §2
[25] = In vivo evaluation of iv dosage of the Dicationic furans against Pneumocystis carinii in rats measured 0.3 umol/kg/day; assay type: ADME, organism-based; conditions: rat; outline: as §2
[26] = In vivo evaluation of iv dosage of the Dicationic furans against Pneumocystis carinii in rats measured 0.03 umol/kg/day; assay type: ADME, organism-based; conditions: rat; outline: as §2
[27] = test system: Rattus norvegicus; assay: In vivo evaluation of iv dosage of the Dicationic furans against Pneumocystis carinii in lung tissue of rats at 2.7 umol/kg/day; assay type: functional; outline: as §3
[28] = In vivo evaluation of iv dosage of the Dicationic furans against Pneumocystis carinii in rats measured 2.7 umol/kg/day; assay type: ADME, organism-based; conditions: rat; outline: as §2
[29] = test system: Rattus norvegicus; assay: In vivo evaluation of iv dosage of the Dicationic furans against Pneumocystis carinii in lung tissue of rats at 0.03 umol/kg/day; assay type: functional; outline: as §3
[30] = test system: Rattus norvegicus; assay: In vivo evaluation of iv dosage of the Dicationic furans against Pneumocystis carinii in lung tissue of rats at 0.3 umol/kg/day; assay type: functional; outline: as §3
[31] = test system: Rattus norvegicus; assay: In vivo evaluation of iv dosage of the furan dications against Pneumocystis carinii in lung tissue of rats at 22 umol/kg/day; assay type: functional; outline: as §1

`CC(C)/N=C(\N)c1ccc2[nH]c(-c3ccc(-c4nc5cc(/C(N)=N/C(C)C)ccc5[nH]4)o3)nc2c1.Cl` gave a Control [1] of 31.77, a Toxicity [2] of 0 and a Control [3] of 0.11%. For the same compound, the Toxicity [4] was 0.
`Cl.N=C(NC1CCCC1)c1ccc2[nH]c(-c3ccc(-c4nc5cc(C(=N)NC6CCCC6)ccc5[nH]4)o3)nc2c1` gave a Control [5] of 53.81%.
`Cl.N=C(N)c1ccc2[nH]c(-c3ccc(-c4nc5cc(C(=N)N)ccc5[nH]4)o3)nc2c1` showed a Control [3] of 1.8%.
`Cl.N=C(N)c1ccc2[nH]c(-c3ccc(-c4ccc(-c5ccc(-c6nc7cc(C(=N)N)ccc7[nH]6)cc5)o4)cc3)nc2c1` showed a Control [6] of 180%.
With `N=C(NC1CCCC1)c1ccc(-c2ccc(-c3nc4cc(C(=N)NC5CCCC5)ccc4[nH]3)o2)cc1` the Control [7] was 0.82%.
Compound `CC(C)/N=C(\N)c1ccc(-c2ccc(-c3nc4cc(/C(N)=N\C(C)C)ccc4[nH]3)o2)cc1` has a Control [3] of 0.13%.
With `CC(C)NC(=N)c1ccc(-c2ccc(-c3ccc(C(=N)NC(C)C)cc3)o2)cc1` the Toxicity [8] was 0, the Toxicity [9] was 0 and the Control [10] was 0.24%. For the same compound, the Toxicity [11] was 0, the Control [12] was 10.04% and the Toxicity [13] was 0. For the same compound, the Control [14] was 201.74% and the Control [15] was 14%.
Compound `N=C(NC1CCCC1)c1ccc(-c2ccc(-c3ccc(C(=N)NC4CCCC4)cc3)o2)cc1` has a Toxicity [8] of 0, a Control [16] of 0.09% and a Control [17] of 0.04%. It also gave a Toxicity [18] of 0, a Control [14] of 111.65% and a Toxicity [19] of 0. It also gave a Control [20] of 0.13%.
`N=C(N)c1ccc(-c2ccc(-c3nc4cc(C(=N)N)ccc4[nH]3)o2)cc1` gave a Control [21] of 50.98% and a Toxicity [22] of 0.
`N=C(N)c1ccc(-c2ccc(-c3ccc(C(=N)N)cc3)o2)cc1` [FURAMIDINE] gave a Control [23] of 0.73%, a Toxicity [24] of 0 and a Toxicity [25] of 0. The Toxicity [26] was 0, the Control [27] was 6.74% and the Toxicity [28] was 0. The Control [29] was 26.23% and the Control [30] was 6.42%.
`N=C(N)c1ccc(OCCCCCOc2ccc(C(=N)N)cc2)cc1` [PENTAMIDINE] gave a Control [31] of 1.82%.
